# Measurements taken from PubChem BioAssay.
# Active and inactive are the calls of the source.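 Rule for the calls, unless noted: active = inhibition at or above 50% relative to wild type and mutant plate controls; inactive = inhibition below 50%.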
# Legend:
# [1] = inhibitors of TNFa-induced NFkB p65 translocation, primary screen, imaging, HUVEC, MLSMR starter and 10KST1 sets (AID 438;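 active = inhibition above 20% together with a positive visual image hit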;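 note: compound added about 3h40 before a 20 min TNFalpha stimulation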;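 for inhibition: signal is the nuclear over cytoplasmic p65 intensity ratio per well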); conditions: HUVEC TNFa-induced p65 nuclear translocation; cell count: measured here: nuclei count (cytotoxicity indicator), at 2.08 µM; inhibition: at 2 µM, stronger effect = higher value, 0% TNFa-plus-vehicle, 100% no-TNFa wells
# [2] = inhibitors of E-selectin induction by TNFa, primary screen, imaging, HUVEC, immunofluorescence, MLSMR starter and 10KST1 sets (AID 487;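 active = visually confirmed hit in the image check and inhibition above 20%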;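 for inhibition: signal is fraction of cell area covered by stained E-selectin grains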;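 for nuclei count: 100% = median nuclei count of all wells on the same plate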); conditions: HUVEC TNFalpha-induced E-selectin immunofluorescence imaging, at 2 µM; inhibition: stronger effect = higher value; nuclei count: measured here: cell number, toxicity
# [3] = DUSP6 inhibitors restoring Erk phosphorylation by chemical complementation, primary imaging in DUSP6-transfected HeLa (AID 609;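 active = compounds giving at least 50% inhibition in the cell-based MKP-3 phosphatase rescue imaging test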;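 for inhibition: phospho-Erk level distribution per well compared with pooled transfected vehicle control wells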); conditions: HeLa MKP-3 transfected, phospho-Erk imaging KS statistic, at 10 µM, cells stimulated with TPA for 15 min
# [4] = biological target: Dual specificity protein phosphatase 6 (Homo sapiens) (UniProt Q16828); experiment: as above; conditions: HeLa MKP-3 transfected, phospho-Erk imaging KS statistic; at 10 µM; stronger effect = higher value; cells stimulated with TPA for 15 min
# Chain of Dual specificity protein phosphatase 6 (Homo sapiens) (Q16828 whole entry, looked up): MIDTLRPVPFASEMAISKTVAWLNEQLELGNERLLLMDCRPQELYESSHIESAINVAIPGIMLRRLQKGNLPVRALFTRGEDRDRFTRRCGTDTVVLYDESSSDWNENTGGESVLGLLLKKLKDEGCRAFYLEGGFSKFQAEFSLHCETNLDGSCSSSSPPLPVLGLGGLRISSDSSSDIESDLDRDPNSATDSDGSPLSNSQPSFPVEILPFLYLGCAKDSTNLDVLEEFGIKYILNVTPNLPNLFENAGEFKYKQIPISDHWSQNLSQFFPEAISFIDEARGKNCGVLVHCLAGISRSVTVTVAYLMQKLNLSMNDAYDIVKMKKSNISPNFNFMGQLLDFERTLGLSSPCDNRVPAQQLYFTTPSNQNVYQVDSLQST
# [5] = biological target: Voltage-gated potassium channel subunit beta-2 (Rattus norvegicus) (UniProt P62483); experiment: KvBeta enzyme negative modulators, primary screen, biochemical, NADPH fluorescence (AID 622;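 active = fluorescence slope higher than the sample average by over 3 SD, cut at about -0.22 in these data, passing the limit was not always enough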;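 note: slope of raw intensity against log time taken from 70 to 1610 s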); conditions: recombinant KvBeta, 4-cyanobenzaldehyde reduction, at 10 µM, stronger effect = higher value
# Chain of Voltage-gated potassium channel subunit beta-2 (Rattus norvegicus) (P62483 whole entry, looked up): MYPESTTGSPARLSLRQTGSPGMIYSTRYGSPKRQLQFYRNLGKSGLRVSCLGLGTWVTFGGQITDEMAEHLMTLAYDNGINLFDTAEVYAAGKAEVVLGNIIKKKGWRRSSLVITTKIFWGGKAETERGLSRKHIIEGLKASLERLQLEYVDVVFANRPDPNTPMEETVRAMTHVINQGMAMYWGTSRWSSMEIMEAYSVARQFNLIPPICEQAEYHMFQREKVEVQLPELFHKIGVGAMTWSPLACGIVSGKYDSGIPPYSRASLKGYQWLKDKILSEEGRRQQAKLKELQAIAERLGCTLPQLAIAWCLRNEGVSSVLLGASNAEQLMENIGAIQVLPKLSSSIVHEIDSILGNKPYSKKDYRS
# [6] = biological target: Voltage-gated potassium channel subunit beta-2 (Rattus norvegicus) (UniProt P62483); experiment: KvBeta positive modulators, primary screen, biochemical, NADPH fluorescence (AID 623;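 active = NADPH fluorescence slope more negative than the mean of all samples by about 3 SD, 99.7% confidence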;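 note: fluorescence intensity change per second fitted from 20 to 320 s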); conditions: Recombinant KvBeta, NADPH fluorescence decrease slope, 10 min; at 10 µM; stronger effect = lower value
# [7] = biological target: Alpha-2C adrenergic receptor (Homo sapiens) (UniProt P18825); experiment: modulators of alpha2C/GIRK thallium flux, primary screen, cell-based, HEK293 alpha2C/GIRK1/2 (AID 624;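 active = fluorescence slope after compound addition differing from the mean of all screened samples at 99.7% confidence, in either direction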;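 note: slope of fluorescence ratio to pre-addition baseline per second over 15 to 24 s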); conditions: thallium flux BTC fluorescence, at 10 µM, actives lie on both sides
# Chain of Alpha-2C adrenergic receptor (Homo sapiens) (P18825 whole entry, looked up): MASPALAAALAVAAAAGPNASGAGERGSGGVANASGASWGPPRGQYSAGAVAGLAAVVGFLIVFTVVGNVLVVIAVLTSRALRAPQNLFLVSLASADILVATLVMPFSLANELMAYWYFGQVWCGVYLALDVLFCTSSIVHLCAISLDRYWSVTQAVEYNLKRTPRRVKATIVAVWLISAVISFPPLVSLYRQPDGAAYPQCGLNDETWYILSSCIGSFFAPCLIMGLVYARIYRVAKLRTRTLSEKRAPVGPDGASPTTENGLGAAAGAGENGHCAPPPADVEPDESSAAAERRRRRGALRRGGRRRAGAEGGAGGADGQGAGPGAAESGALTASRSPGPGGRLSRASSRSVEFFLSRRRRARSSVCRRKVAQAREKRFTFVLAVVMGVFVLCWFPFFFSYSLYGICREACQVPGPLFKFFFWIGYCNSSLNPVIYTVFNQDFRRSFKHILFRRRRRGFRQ
# [8] = inhibitors of larval lipid processing in zebrafish, primary screen, whole organism, PED6 fluorescence, gall bladder and intestine (AID 686;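 active = a full or partial loss of lipid-probe fluorescence in the fish gall bladder, intestine or both, judged by eye; inactive = no fluorescence loss, or compound toxic to the fish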;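 note: larvae 5 to 7 days old with five fish per well; signal comes from phospholipase A2 cleavage of quenched PED6 carried via bile; overnight exposure to compound and PED6 before scoring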); conditions: Zebrafish larvae PED6 lipid processing, fluorescence scoring; screened at 20 µM (by protocol)
# Method in brief: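 Also added: quenched phospholipase substrate PED6, 100 nM final, ingested by larvae; System: zebrafish larvae, 5-7 d; Quantity: 5 larvae per well; Compound: 20 µM single dose; Schedule: overnight compound and PED6 incubation; Read-out: visual per-well fluorescence inhibition score; Measured by: By-eye fluorescence microscopy; Medium: E3.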
# [9] = inhibitors of Chlamydomonas gravitaxis, primary screen, whole organism, Chlamydomonas reinhardtii, WT vs cilia-less mutant, absorbance, 96-well (AID 463189); conditions: OD600 absorbance, 2 days, at 10 µM, stronger effect = higher value;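 note: 0% = wild type cc124 cells in DMSO and 100% = ciliumless bld1 mutant cells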
# [10] = measured here: cell density z-score
# [11] = measured here: nuclear c-Myc green intensity z-score
# [12] = measured here: nuclear pErk red intensity z-score, stronger effect = higher value
SMILES,cell count [1],inhibition [1],inhibition [2],nuclei count [2],"z-score [3, 10]","z-score [3, 11]","z-score [3, 12]",inhibition [4],fluorescence slope [5],NADPH fluorescence slope [6],slope [7],outcome [8],inhibition [9]
CCOc1cccc(-c2nn3c(-c4ccco4)nnc3s2)c1,591,-18.9% (inactive),-310% (inactive),153%,-0.574,-0.476,-0.496,-4.27% (inactive),-0.409 (inactive),-0.00014 (inactive),0.00461 (inactive),inactive,17.2% (inactive)
O=C(CN1C(=O)c2ccccc2C1=O)NCc1ccncc1,357,-6.8% (inactive),-60.9% (inactive),167%,0.341,-1.51,1.76,-10.6% (inactive),-0.432 (inactive),-0.000133 (inactive),0.00529 (inactive),inactive,31% (inactive)
CSc1nc2sc3c(c2c(=O)n1C1CCCCC1)CCN(C)C3,563,1.3% (inactive),-69.6% (inactive),107%,0.231,0.631,-1.25,9.82% (inactive),-0.375 (inactive),-2.1e-06 (inactive),0.00516 (inactive),inactive,-15.6% (inactive)
Cc1cc(=O)oc(C)c1C(=O)N1CCN(Cc2ccc3c(c2)OCO3)CC1,387,-8.4% (inactive),-58.3% (inactive),158%,-0.184,-0.833,-0.4,9.42% (inactive),-0.451 (inactive),-0.000128 (inactive),0.00491 (inactive),inactive,21.2% (inactive)
COc1cccc2c(=O)c(SC(F)(F)C(F)C(F)(F)F)c(C)[nH]c12 (stereo not drawn),311,-0.8% (inactive),-14.2% (inactive),105%,0.112,2.52,-0.995,-2.91% (inactive),-0.393 (inactive),-3e-05 (inactive),0.00581 (inactive),inactive,-12.2% (inactive)
C=C(C)CN1CCN(c2c(CCC#N)c(C)c(C#N)c3nc4ccccc4n23)CC1,553,-17.5% (inactive),-77% (inactive),159%,-0.509,-0.729,-0.345,-4.27% (inactive),-0.00664 (inactive),-2.3e-06 (inactive),0.00756 (inactive),inactive,17.9% (inactive)
N#CC(C(=O)NC1CC1)c1nc2ccccc2nc1N1CCN(C/C=C/c2ccccc2)CC1 (stereo not drawn),507,-4.6% (inactive),-99.8% (inactive),164%,-0.376,0.378,1.69,2.46% (inactive),-0.304 (inactive),-1.2e-05 (inactive),-0.000245 (inactive),inactive,26.9% (inactive)
COc1ccc(OC)c(C2C(C(=O)c3ccco3)=C(O)C(=O)N2CCCN2CCOCC2)c1 (stereo not drawn),546,-4.5% (inactive),-85% (inactive),159%,-1.04,0.589,-0.634,-0.674% (inactive),-0.495 (inactive),-3.6e-05 (inactive),0.0072 (inactive),inactive,2.93% (inactive)
CC(=O)c1c(C(C)=O)c(C)n(NC(=O)c2ccncc2)c1C,557,1.2% (inactive),-2.4% (inactive),133%,1.16,-1.48,0.477,5.26% (inactive),-0.305 (inactive),7.7e-06 (inactive),0.00487 (inactive),inactive,8.61% (inactive)
COc1ccc(C2=CC(c3cccc(OC)c3)n3nnnc3N2)cc1 (stereo not drawn),539,-14.8% (inactive),-119% (inactive),145%,2.98,-1.71,-0.495,13.7% (inactive),-0.474 (inactive),-6.4e-05 (inactive),0.00383 (inactive),inactive,6.7% (inactive)
COc1cc(C(=O)Nc2nccs2)cc(OC)c1OC,542,-19.4% (inactive),53.4% (inactive),163%,1.12,-0.213,0.494,-13.3% (inactive),-0.409 (inactive),-6e-05 (inactive),0.00501 (inactive),inactive,-0.002% (inactive)
